Assays:
Bacteria [1] = assay: Inhibition of […] (unknown origin) using imipenem as substrate at 50 uM by spectrophotometric assay relative to control
Summary of the method: (§1)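 Reporter-substrate spectrophotometric assay in 50 mM HEPES pH 7.5. Imipenem 150 μM (final) hydrolysis followed as absorbance change at 300 nm, with and without 50 μM compound. Compounds dissolved in DMSO (100 mM stock) and diluted in reaction buffer. % inhibition = 100 − 100×(vi/v0). 5 mM EDTA served as inhibition control.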

Escherichia coli [2] = assay: Synergistic antibacterial activity against Escherichia coli SI-004M assessed as meropenem MIC at 32 ug/ml after 24 hrs by two-fold serial dilution method; type: functional; settings: dose 32 µg/ml
Summary of the method: (§2)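 Meropenem MICs against NDM-1-producing clinical isolates, with or without inhibitor fixed at 32 μg/mL, by two-fold serial dilution in Mueller-Hinton broth. Inoculum 5×10^4 CFU/well, CLSI method. Inhibitor added before the antibiotic. Plates incubated 24 h at 35 °C and read visually. Done in triplicate.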

Klebsiella pneumoniae [3] = assay: Synergistic antibacterial activity against Klebsiella pneumoniae SI-518 assessed as meropenem MIC at 32 ug/ml after 24 hrs by two-fold serial dilution method; type: functional; settings: dose 32 µg/ml; summary of the method: as §2
Klebsiella pneumoniae [4] = assay: Synergistic antibacterial activity against Klebsiella pneumoniae SI-518 assessed as fold reduction in meropenem MIC at 32 ug/ml after 24 hrs by two-fold serial dilution method; type: functional; settings: dose 32 µg/ml; summary of the method: as §2
[5] = Inhibition of IMP-1 (unknown origin) using imipenem as substrate by spectrophotometric assay relative to control; set-up: species or system Bacteria
Summary of the method: (§3)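 Ki from a competitive model. Initial rates of hydrolysis of 150 μM imipenem (reporter substrate) measured spectrophotometrically in 50 mM HEPES pH 7.5 at varying inhibitor concentrations. v0/vi plotted against [I], and Ki = KM/[(KM+[S])·slope]. Assays run in triplicate.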

Escherichia coli [6] = assay: Synergistic antibacterial activity against Escherichia coli SI-004M assessed as fold reduction in meropenem MIC at 32 ug/ml after 24 hrs by two-fold serial dilution method; type: functional; settings: dose 32 µg/ml; summary of the method: as §2
[7] = Inhibition of […] (unknown origin) using imipenem as substrate by spectrophotometric assay relative to control; set-up: species or system Bacteria; summary of the method: as §3
Bacteria [8] = assay: Inhibition of VIM-2 (unknown origin) using imipenem as substrate at 50 uM by spectrophotometric assay relative to control; summary of the method: as §1
Bacteria [9] = assay: Inhibition of IMP-1 (unknown origin) using imipenem as substrate at 50 uM by spectrophotometric assay relative to control; summary of the method: as §1
Klebsiella pneumoniae [10] = assay: Antibacterial activity against Klebsiella pneumoniae SI-518 assessed as reduction in microbial growth after 24 hrs by two-fold serial dilution method; type: functional
Summary of the method: (§4)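 NDM-1-producing clinical isolate; meropenem MIC measured without inhibitor and with a fixed 32 μg/mL inhibitor (in each well and in the diluent) over two-fold serial dilutions. Mueller-Hinton broth, 5×10^4 CFU/well inoculum, per CLSI. Incubated 35 °C for 24 h and read visually. Triplicate. Compounds from a DMSO stock diluted in medium.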

Escherichia coli [11] = assay: Antibacterial activity against Escherichia coli SI-004M assessed as reduction in microbial growth after 24 hrs by two-fold serial dilution method; type: functional; summary of the method: as §4

Row | SMILES | inhibition (Bacteria [1]) | Ki [7] | inhibition (Bacteria [8]) | inhibition (Bacteria [9]) | further results
1 | CCCCOc1ccc(/C=C2\Oc3cc(O)cc(O)c3C2=O)c(O)c1 | 46% | – | – | – | –
2 | Oc1cccc2ccc(/C=C/c3ccccc3)nc12 | 95% | 2.2 µM | 37% | 84% | MIC (Escherichia coli [2]): 1 µg/mL; MIC (Klebsiella pneumoniae [3]): 0.25 µg/mL; fold change (FC) (Klebsiella pneumoniae [4]): 256; Ki [5]: 4.7 µM; fold change (FC) (Escherichia coli [6]): 64
3 | Oc1cccc2ccc(/C=C/c3ccc4c(c3)OCO4)nc12 | 93% | – | 26% | 79% | –
4 | O=C(/C=C/c1ccc2c(c1)OCO2)c1ccccc1O | < 20% | – | – | – | –
5 | Oc1cccc2ccc(CCc3ccc4c(c3)OCO4)nc12 | 90% | 1.1 µM | 38% | 71% | MIC (Escherichia coli [2]): 64 µg/mL; MIC (Klebsiella pneumoniae [3]): 64 µg/mL
6 | O=C1/C(=C/c2ccc(O)c(O)c2)Cc2cc(O)cc(O)c21 | 77% | 4.1 µM | < 20% | 23% | –
7 | O=C(/C=C/c1ccc(N2CCOCC2)cc1)c1ccccc1O | 24% | – | – | – | –
8 | Oc1cccc2ccc(CCc3ccccc3)nc12 | 85% | – | 28% | 76% | –
9 | O=C(/C=C/c1ccc(N2CCCCC2)cc1)c1ccccc1O | 35% | – | – | – | –
10 | C[C@@H](O)[C@H]1C(=O)N2C(C(=O)O)=C(S[C@@H]3CN[C@H](C(=O)N(C)C)C3)[C@H](C)[C@H]12 [MEROPENEM] | – | – | – | – | MIC (Klebsiella pneumoniae [10]): 64 µg/mL; MIC (Escherichia coli [11]): 64 µg/mL
11 | O=C1/C(=C/c2ccc(N3CCCCC3)cc2)Oc2cc(O)cc(O)c21 | 74% | 4.8 µM | < 20% | < 20% | –
